According to ChEMBL document CHEMBL4706562, “Design, synthesis and evaluation of covalent inhibitors of DprE1 as antitubercular agents” (Eur J Med Chem, 2020):
In brackets after ≈: the same amount, converted by molar mass. Activity calls are given as the source filed them. The rule behind the calls is not given here.

Tests used:
[1] = molecular target: T1, Decaprenylphosphoryl-beta-D-ribose oxidase (Mycobacterium tuberculosis (strain ATCC 25618 / H37Rv), UniProt P9WJF1); assay: Inhibition of Mycobacterium tuberculosis DprE1 expressed in Escherichia coli BL21 (DE3) cells assessed as formation of resorufin using FPR as substrate by Amplex Red hydrogen/peroxidase coupled assay
T1 sequence (P9WJF1 whole entry): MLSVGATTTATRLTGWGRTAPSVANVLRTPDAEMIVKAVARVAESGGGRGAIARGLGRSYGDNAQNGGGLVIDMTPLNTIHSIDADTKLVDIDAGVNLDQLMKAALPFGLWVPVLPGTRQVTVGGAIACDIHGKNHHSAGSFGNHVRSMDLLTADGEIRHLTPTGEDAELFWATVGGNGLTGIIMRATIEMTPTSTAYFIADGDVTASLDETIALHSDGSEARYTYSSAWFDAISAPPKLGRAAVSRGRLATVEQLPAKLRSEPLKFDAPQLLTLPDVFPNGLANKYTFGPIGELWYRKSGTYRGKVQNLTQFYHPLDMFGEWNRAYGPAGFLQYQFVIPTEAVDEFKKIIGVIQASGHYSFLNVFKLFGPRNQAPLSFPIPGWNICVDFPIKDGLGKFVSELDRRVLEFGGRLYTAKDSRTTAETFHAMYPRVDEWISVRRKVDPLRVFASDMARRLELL

[2] = test system: Mycobacterium tuberculosis; assay: Antimycobacterial activity against Mycobacterium tuberculosis H37Rv ATCC 25618 assessed as inhibition of visible bacterial growth by MABA assay; assay type: functional
Method in brief: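 Inoculum adjusted to 1.0 McFarland, diluted 1:20 in Middlebrook 7H9 with 10% OADC and 0.2% glycerol. Compounds taken from 1.0 mg/mL DMSO stocks and serially diluted two-fold. Microplate alamar blue read-out: blue to pink marks growth, colours recorded after 24 h. MIC taken as the lowest concentration giving no colour change. PBTZ169 served as positive control.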

[3] = molecular target: T2, Decaprenylphosphoryl-beta-D-ribose oxidase (Mycobacterium tuberculosis (strain ATCC 25618 / H37Rv)) (UniProt P9WJF1); assay: Inhibition of Mycobacterium tuberculosis DprE1 expressed in Escherichia coli BL21 (DE3) cells assessed as formation of resorufin using FPR as substrate at 20 uM by Amplex Red hydrogen/peroxidase coupled assay; set-up: scale not given: the % may be the effect or the level left
T2 sequence (whole entry): T1 sequence (P9WJF1 whole entry)

[4] = Half life of the compound in PBS assessed as parent compound remaining by HPLC analysis; assay type: physicochemical
[5] = Reactivity of compound towards methyl thioglycolate in PBS measured after 48 hrs by LC/MS/MS; assay type: physicochemical; details: buffer
Method in brief: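 Test compound and methyl thioglycolate co-incubated at 37 °C in 50 mM PBS, pH 7.4. The reaction was followed by TLC, and aliquots were injected into LC-MS/MS at set intervals over 48 h. Electrospray positive-ion mass spectra detected MT adducts, and half-life was determined.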

[6] = molecular target: T2, Decaprenylphosphoryl-beta-D-ribose oxidase (Mycobacterium tuberculosis (strain ATCC 25618 / H37Rv)); assay: Inhibition of Mycobacterium tuberculosis H37Rv DprE1 assessed as increase in trehalose monomycolates at 100 x MIC incubated for 24 hrs using [14C]acetate by TLC based metabolic labelling assay relative to control
Method in brief: (§1)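 M. tuberculosis H37Rv cultures labelled with [14C]acetate for 24 h. […] Lipids extracted and resolved by TLC, with TDM/TMM compared to untreated control cells. BTZ043 and PBTZ169 served as control inhibitors.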

[7] = molecular target: T2, Decaprenylphosphoryl-beta-D-ribose oxidase (Mycobacterium tuberculosis (strain ATCC 25618 / H37Rv)); assay: Covalent binding affinity to Mycobacterium tuberculosis DprE1 assessed as adduct formation by measuring 490 Da shift increase in molecular weight at 100 uM by Mass spectrometry analysis
[8] = molecular target: T2, Decaprenylphosphoryl-beta-D-ribose oxidase (Mycobacterium tuberculosis (strain ATCC 25618 / H37Rv)); assay: Inhibition of Mycobacterium tuberculosis H37Rv DprE1 assessed as increase in trehalose dimycolates at 10 x MIC preincubated for 24 hrs using [14C]acetate by TLC based metabolic labelling assay relative to control; method in brief: as §1
[9] = molecular target: T2, Decaprenylphosphoryl-beta-D-ribose oxidase (Mycobacterium tuberculosis (strain ATCC 25618 / H37Rv)); assay: Inhibition of Mycobacterium tuberculosis H37Rv DprE1 assessed as increase in trehalose dimycolates at 100 x MIC incubated for 24 hrs using [14C]acetate by TLC based metabolic labelling assay relative to control; method in brief: as §1
[10] = molecular target: T2, Decaprenylphosphoryl-beta-D-ribose oxidase (Mycobacterium tuberculosis (strain ATCC 25618 / H37Rv)); assay: Binding affinity to trypsin digested Mycobacterium tuberculosis DprE1 protein assessed as Cys387 adduct formation with 387-CVDFP-391 sequence at 300 uM by measuring retention time by LC/MS analysis
[11] = molecular target: T2, Decaprenylphosphoryl-beta-D-ribose oxidase (Mycobacterium tuberculosis (strain ATCC 25618 / H37Rv)); assay: Inhibition of Mycobacterium tuberculosis H37Rv DprE1 assessed as increase in trehalose monomycolates at 10 x MIC preincubated for 24 hrs using [14C]acetate by TLC based metabolic labelling assay relative to control; method in brief: as §1
[12] = molecular target: T2, Decaprenylphosphoryl-beta-D-ribose oxidase (Mycobacterium tuberculosis (strain ATCC 25618 / H37Rv)); assay: Covalent binding affinity to Mycobacterium tuberculosis DprE1 assessed as adduct formation by measuring 460 Da shift increase in molecular weight at 100 uM by Mass spectrometry analysis
[13] = molecular target: T2, Decaprenylphosphoryl-beta-D-ribose oxidase (Mycobacterium tuberculosis (strain ATCC 25618 / H37Rv)); assay: Binding affinity to trypsin digested Mycobacterium tuberculosis DprE1 protein assessed as Cys387 adduct formation with 385-NICVDFPIL-393 sequence at 300 uM by measuring retention time by LC/MS analysis

| Structure (SMILES) | IC50 [1] | MIC [2] | half-life [4] | Activity [5] | Activity [6] | Activity [9] | further results |
| --- | --- | --- | --- | --- | --- | --- | --- |
| N#Cc1ccc2c(=O)nc(N3CCN(CC4CCCCC4)CC3)sc2n1 | 7720 nM | > 12 µM |  |  |  |  |  |
| N#Cc1ncc2c(=O)nc(N3CCN(CC4CCCCC4)CC3)sc2n1 | > 20000 nM | 6.73 µM (≈ 2.49 µg/mL) |  |  |  |  |  |
| N#C/C=C/c1cc(C(F)(F)F)cc2c(=O)nc(N3CCN(CC4CCCCC4)CC3)sc12 |  | > 20 µM | 0.2 h | Active |  |  | Activity [3]: < 70% |
| CN(C)C(=O)/C=C/c1cc(C(F)(F)F)cc2c(=O)nc(N3CCN(CC4CCCCC4)CC3)sc12 | 1250 nM | > 20 µM | > 48 h | Active |  |  |  |
| COC(=O)CCc1cc(C(F)(F)F)cc2c(=O)nc(N3CCN(CC4CCCCC4)CC3)sc12 | 5400 nM | > 9 µM |  |  |  |  |  |
| N#Cc1cc(C(F)(F)F)cc2c(=O)nc(N3CCN(CC4CCCCC4)CC3)sc12 | 1700 nM | 0.16 µM (≈ 0.0698 µg/mL) | 12 h | Active |  |  |  |
| COC(=O)/C=C/c1cc(C(F)(F)F)cc2c(=O)nc(N3CCN(CC4CCCCC4)CC3)sc12 | 1240 nM | > 20 µM | 1 h | Active | inactive | inactive | Activity [7]: Active; Activity [8]: Active; Retention time [10]: 43.3 min; Activity [11]: Active |
| COC(=O)C#Cc1cc(C(F)(F)F)cc2c(=O)nc(N3CCN(CC4CCCCC4)CC3)sc12 | 140 nM | 10 µM (≈ 4.94 µg/mL) | 1.2 h | Active | inactive | inactive | Activity [8]: Active; Activity [11]: Active |
| N#CCCc1cc(C(F)(F)F)cc2c(=O)nc(N3CCN(CC4CCCCC4)CC3)sc12 | 13200 nM | > 9 µM |  |  |  |  |  |
| O=c1nc(N2CCN(CC3CCCCC3)CC2)sc2c(Cl)cc(C(F)(F)F)cc12 | 920 nM | 0.03 µM (≈ 0.0134 µg/mL) |  |  |  |  | Activity [8]: Active; Activity [11]: Active |
| NC(=O)CCc1cc(C(F)(F)F)cc2c(=O)nc(N3CCN(CC4CCCCC4)CC3)sc12 | 16700 nM | > 9 µM |  |  |  |  |  |
| O=c1nc(N2CCN(CC3CCCCC3)CC2)sc2c(/C=C/c3ccccn3)cc(C(F)(F)F)cc12 |  | > 20 µM |  |  |  |  | Activity [3]: < 70% |
| C[C@H]1COC2(CCN(c3nc(=O)c4cc(C(F)(F)F)cc([N+](=O)[O-])c4s3)CC2)O1 |  |  |  |  | Active | Active |  |
| O=c1nc(N2CCN(CC3CCCCC3)CC2)sc2c(Br)cc(C(F)(F)F)cc12 | 1840 nM | 0.16 µM (≈ 0.0785 µg/mL) |  |  |  |  | Activity [8]: Active; Activity [11]: Active |
| NC(=O)/C=C/c1cc(C(F)(F)F)cc2c(=O)nc(N3CCN(CC4CCCCC4)CC3)sc12 | 200 nM | 20 µM (≈ 9.61 µg/mL) | 10 h | Active | inactive | inactive | Activity [8]: Active; Activity [12]: Active; Retention time [13]: 29.3 min; Activity [11]: Active |
| O=c1nc(N2CCN(CC3CCCCC3)CC2)sc2nc(Cl)ncc12 | > 20000 nM | > 20 µM | 4 h | Active |  |  |  |
| CNC(=O)/C=C/c1cc(C(F)(F)F)cc2c(=O)nc(N3CCN(CC4CCCCC4)CC3)sc12 | 390 nM | 20 µM (≈ 9.89 µg/mL) |  |  | inactive | inactive |  |
| O=c1nc(N2CCN(CC3CCCCC3)CC2)sc2c(I)cc(C(F)(F)F)cc12 | 2350 nM | 0.63 µM (≈ 0.339 µg/mL) |  |  |  |  |  |
| O=c1nc(N2CCN(CC3CCCCC3)CC2)sc2c([N+](=O)[O-])cc(C(F)(F)F)cc12 [MACOZINONE] |  |  |  |  | Active | Active |  |
